Experiment: Metabolic stability in human liver microsomes assessed as compound remaining preincubated for 5 mins in presence of NADPH regeneration system followed by HLM addition measured after 240 mins by LC-MS analysis
Format: ADME, Microsome
Details: read-out: Stabilty
Method in brief: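 Compounds were incubated with human liver microsomes and sampled at 0, 10, 20, 30, 60, 120, 180 and 240 min. Degradation and metabolite formation were followed by LC-MS, ESI(+). Run in triplicate; mean with standard deviation reported.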
A remaining at 4 h of 66.9% was found for `NC(=O)[C@H](CCC1CCCCC1)NC(=O)c1ccc(CNC(=O)c2cnn(-c3ccccc3)c2N)cc1` in this work.
A remaining at 4 h of 99.5% was found for `Nc1c(C(=O)NCc2ccc(C(=O)N[C@@H](CCC3CCCCC3)C(=O)NCc3ccncc3)cc2)cnn1-c1ccccc1` in this work.
A remaining at 4 h of 64% was found for `CCNC(=O)[C@H](CCC1CCCCC1)NC(=O)c1ccc(CNC(=O)c2cnn(-c3ccccc3)c2N)cc1` in this work.
A remaining at 4 h of 83.5% was found for `Nc1c(C(=O)NCc2ccc(C(=O)N[C@@H](CCC3CCCCC3)C(=O)Nc3ccc(F)cc3)cc2)cnn1-c1ccccc1` in this work.

Reference: ChEMBL document CHEMBL4706611, “Selective targeting of the αC and DFG-out pocket in p38 MAPK” (Eur J Med Chem, 2020)
